# Rows were chosen to be rich in hits. Some 10% of all compounds tested hit in one or more screens of this group.
# PMI act satM6P: human PMI activators, high substrate, primary screen, biochemical, fluorescence intensity, near-saturating mannose 6-phosphate; Mannose-6-phosphate isomerase (Homo sapiens), P34949; coupled PMI enzyme assay, resazurin fluorescence, 20 min; hits give high values; 1 = untreated enzyme, 0 = substrate-free blank; activation factor at 20 µM; hit rate 0.34% among 190,000; AID 1216, 2008;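 active = activation factor of 2 or more at 20 µM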
# Target sequence (P34949 whole entry, looked up): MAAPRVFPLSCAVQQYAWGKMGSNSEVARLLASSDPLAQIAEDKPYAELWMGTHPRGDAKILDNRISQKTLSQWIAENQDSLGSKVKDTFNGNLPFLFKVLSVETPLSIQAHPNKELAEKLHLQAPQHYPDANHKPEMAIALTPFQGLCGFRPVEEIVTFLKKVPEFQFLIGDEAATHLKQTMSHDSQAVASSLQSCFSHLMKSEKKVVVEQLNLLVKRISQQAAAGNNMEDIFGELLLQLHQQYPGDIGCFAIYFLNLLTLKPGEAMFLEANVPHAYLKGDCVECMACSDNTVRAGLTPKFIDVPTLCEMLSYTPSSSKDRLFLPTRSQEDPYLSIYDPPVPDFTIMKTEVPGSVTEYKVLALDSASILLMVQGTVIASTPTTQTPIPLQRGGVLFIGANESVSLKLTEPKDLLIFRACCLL
#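 Test system: human phosphomannose isomerase with PGI, G6PDH, diaphorase coupling enzymes; amount: 15 ng/mL PMI; incubation: enzyme reaction with compound 20 min at room temperature; technique: resorufin fluorescence (Ex 544/Em 590 nm) from resazurin via diaphorase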
# Diaph act CS: compounds boosting diaphorase resazurin reduction – biochemical, uHTS, resorufin fluorescence, counter-screen for diaphorase-coupled primary assays, primary screen | Diaphorase/resazurin coupled assay, 16 min; hits give high values; 1 = vehicle wells, 0 = NADH-free wells | activation factor at 20 µM | hit rate 0.005% among 190,000 | AID 1229, 2008;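 active = diaphorase activity raised at least twofold by the compound at 20 µM; inactive = activation factor below 2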
#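 Material: purified diaphorase enzyme from Clostridium kluyveri / Medium: HEPES pH 7.4 buffer with MgCl2 and Tween 20 / Schedule: enzyme reaction of 16 min at room temperature / Measured by: resorufin fluorescence, excitation 544 nm, emission 590 nm / Evaluation: rise in resorufin formation, marking diaphorase activation or chemical reduction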
# L major viab: Leishmania major promastigote growth inhibition, primary screen; Leishmania major promastigotes, resazurin fluorescence viability; inhibition, % at 10 µM; hit rate 9% among 200,000; in the data active = inhibition above about 50%;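 also: promastigotes grown with compound for 44 hours at 28 °C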
# PMI act: activators of human PMI, primary screen, biochemical, fluorescence intensity, near-Km mannose 6-phosphate. Mannose-6-phosphate isomerase (Homo sapiens), P34949. purified human PMI, coupled resazurin fluorescence, 20 min; hits give high values; 1 = vehicle control, 0 substrate-free wells. activation factor at 20 µM. hit rate 0.005% among 190,000;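 active = activation factor of 2 or more at 20 µM, relative to plate controls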
# WT yeast gro inh: growth inhibition of WT strain, primary screen, mitochondrial fusion inhibitor project, WT and mutant strains, chemical genetic; mitochondrial fusion phenotypic screen; inhibition, % at 10 µM; hit rate 2.1% among 190,000; in the data active = inhibition above about 58%; tested in S. cerevisiae
# The depositor's hits bear a star; · = no result shown.
SMILES,PMI act satM6P,Diaph act CS,L major viab,PMI act,WT yeast gro inh
Cc1cccc(C(=O)CC(=O)c2cc(Cl)ccc2O)c1,1,0.8,99.3*,0.9,61.0*
CCNc1nc(NCC)nc(SCCOC(=O)c2ccccc2)n1,1,0.9,54.7*,1,9.7
O=C(CSc1cccc2cccc(Cl)c12)NC1=NCCS1,0.5,0.8,-4.4,0.9,10.3
Cc1ccc(C)c(OCc2nc3ccccc3[nH]2)c1,0.9,0.8,44.5,0.9,15.9
OC1CCCN(c2c3c(nc4cc(-c5cccc(Cl)c5)nn24)CCC3)C1 (centres undefined),1,0.9,-2.2,1,67.4*
COc1ccc(-n2cc(CN3CCCC3)c(-c3cccc(F)c3)n2)cc1,1,1.1,44.4,1,25.0
COc1ccc(-c2csc(NC(=O)C3CCCCN3S(=O)(=O)c3ccccc3)n2)cc1 (centres undefined),0.9,0.7,69.5*,0.8,23.9
COc1ccc(-c2csc(NC(=O)c3cccc(S(=O)(=O)N4CCN(C)CC4)c3)n2)cc1,1,1,63.1*,0.9,18.0
CCN(C(=O)CN(C)Cc1cccc(Cl)c1Cl)c1c(N)n(Cc2ccccc2)c(=O)[nH]c1=O,1,0.9,-3.1,0.9,-6.5
Cc1cc(N)n2nc(-c3ccccc3)cc2n1,1,1.1,54.9*,1,36.8
O=C(Nc1ccc(F)cc1)NC1CCN(Cc2ccccc2)CC1,1,0.9,54.8*,1,-9.2
COCCN(C)C(=O)CC1C(=O)NCCN1CC(c1ccccc1)c1ccccc1 (centres undefined),0.7,0.8,-7.1,0.9,-8.6
CCCC(c1nnnn1CC(=O)OCC)N(Cc1cc2c(C)cc(C)cc2[nH]c1=O)C1CCCC1 (centres undefined),1.4,0.8,54.9*,1.4,-13.2
CCOc1ccc(S(=O)(=O)NNC(=S)Nc2ccc(Br)cc2)cc1,1,0.9,62.4*,0.9,-2.9
CCn1nc([N+](=O)[O-])c(C(C#N)c2nc3ccccc3n2C)c(Cl)c1=O (centres undefined),1,0.8,1.2,1,-16.0
Cc1noc(C)c1S(=O)(=O)N1CCN(C(c2ccccc2)c2ccc(Cl)cc2)CC1 (centres undefined),0.9,0.8,70.9*,0.9,15.8
CCSc1cc(C2C(C#N)=C(N)OC(C)=C2C(=O)OC)c(C)o1 (centres undefined),2*,0.9,0.5,1.5,-11.6
O=C(NN=C1CCCCCCCCCCC1)c1ccccc1F,0.9,0.8,38.2,0.9,6.2
CCOC(=O)c1cc(-c2ccccc2)n(CC(=O)Nc2cc(OC)cc(OC)c2)c1C,1,0.8,95.7*,1,7.3
Fc1ccc(OCCOCCOc2cccc3[nH]ccc23)cc1,0.9,1.1,11.2,1,-4.9
Cc1nccn1CC(=O)N/N=C/c1cccc(O)c1,0.9,0.8,61.2*,0.9,-6.2
O=c1oc2ccccc2c(O)c1C=Nc1cccnc1,1.1,1,0.2,1.2,-12.8
Oc1ccc(N=Nc2n[nH]c(-c3ccc(Cl)cc3)n2)cc1,0.9,0.9,-0.4,1,8.3
Cc1nc(N2CCN(c3ccccc3)CC2)c2c3c(sc2n1)CCC3,0.9,0.8,·,1,74.2*
COc1ccc(OCc2cccc(C(=O)Nc3ccc(CN4CCCCC4)cc3)c2)cc1,1,1.1,78.3*,1,3.9
SMILES,PMI act satM6P,Diaph act CS,L major viab,PMI act,WT yeast gro inh
CN(NC(=S)Nc1ccc(OC(F)F)cc1)C(=S)Nc1ccc(OC(F)F)cc1,0.8,0.8,-5.8,0.8,65.1*
O=c1cnn(-c2ccccc2)c(-c2ccccc2)c1,1,1,82.0*,1.1,11.3
Cc1ccc(Cl)cc1N1CCN(C(=O)c2cn(C)c(=O)c3c2c2ccccc2n3C)CC1,0.8,0.8,54.5*,0.8,15.5
CCOc1ccccc1N(CC(=O)Nc1ccccc1C(=O)O)S(C)(=O)=O,1,0.9,-5.5,1,13.0
Cc1nnc(N/N=C/c2ccc([N+](=O)[O-])cc2)n1N,0.3,0.8,10.9,0.8,13.5
CN1CCc2c(sc3c2C(=O)NC(c2cn(Cc4ccccc4)c4ccccc24)N3)C1 (centres undefined),0.9,1.1,100.4*,0.8,-5.6
CC(=O)Nc1ccc(OS(=O)(=O)c2ccc(C)cc2C)cc1,0.9,0.7,4.9,0.8,-4.6
COc1ccc(C(=O)N2CCOC2CNC(=O)C(=O)NCc2ccc3c(c2)OCO3)cc1 (centres undefined),0.9,0.9,-3.5,1,5.0
O=S(c1ccc2ccccc2c1)c1cnns1 (centres undefined),0.9,0.9,10.4,0.9,-15.2
CCOC(=O)c1c(NC(=O)C[n+]2ccc(N(C)C)cc2)sc(C)c1C,0.9,0.9,84.0*,1,18.0
C/C(=N\NC(N)=O)c1cccc(Cl)c1,1,1,82.7*,0.9,-6.4
CN(c1cccc(NC(=O)CN(c2ccc(C34CC5CC(CC(C5)C3)C4)cc2)S(C)(=O)=O)c1)S(C)(=O)=O,0.8,0.7,89.8*,0.8,-4.4
NS(=O)(=O)c1ccc(CNC(=S)Nc2ccc(Cl)c(Cl)c2)cc1,0.9,0.9,17.3,0.9,2.4
CSCCC(NC(=O)c1ccc([N+](=O)[O-])cc1Cl)C(=O)OCC(=O)C12CC3CC(CC(C3)C1)C2 (centres undefined),1,0.9,99.4*,1,0.8
CNc1nc(C)nc(N/N=C/c2ccccc2)n1,1.1,1.2,-5.5,1.1,-15.2
Cc1oc2c(CN3CCCC3)c(O)ccc2c(=O)c1-c1ccc(Cl)cc1,1,1,96.8*,1,0.2
CC(=O)Nc1cccc(-c2csc(Nc3ccccn3)n2)c1,1,1.1,14.4,1,9.7
CCc1ccccc1NC(=O)c1ccc(CN2CCC(Cc3ccccc3)CC2)cc1,1,1,79.6*,0.9,22.9
O=C(CN1CCC(NC(=O)c2ccco2)CC1)Nc1cccc2ccccc12,1,1,-5.7,1,4.4
CCOC(=O)c1cnn(-c2cc(Oc3ccccc3C)ncn2)c1N,0.9,0.9,-1.2,0.9,-3.6
CCN1C(=O)C(CC(=O)Nc2ccccc2)S/C1=N\c1ccccn1 (centres undefined),1,1.1,-3.2,1,0.4
Cc1ccnc(SCC(=O)c2cc3ccccc3o2)n1,1,0.9,1.4,1.2,-24.0
Cc1ccccc1Cn1c(=N)n(CC(=O)c2ccco2)c2ccccc21,1,0.9,86.4*,1.1,-0.8
Cc1[nH]n(-c2ccccc2)c(=O)c1C(c1ccccc1C(=O)O)c1c(C)[nH]n(-c2ccccc2)c1=O,1.2,1,-4.8,1.2,-5.0
COc1ccc(OC)c(S(=O)(=O)Nc2cc(C(=O)O)ccc2N2CC3CC(C2)c2cccc(=O)n2C3)c1 (centres undefined),1.1,0.9,2.9,1.2,-4.0

# Bioassay records (PubChem BioAssay)
